Assay [1] is described as follows: inhibitors of TNFa-induced NFkB p65 translocation, primary screen, imaging, HUVEC, MLSMR starter and 10KST1 sets (AID 438).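 Further: compound added about 3h40 before a 20 min TNFalpha stimulation.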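 On inhibition: signal is the nuclear over cytoplasmic p65 intensity ratio per well.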 The settings on record: HUVEC TNFa-induced p65 nuclear translocation; cell count: measured here: nuclei count (cytotoxicity indicator), at 2.08 µM; inhibition: at 2 µM, stronger effect = higher value, 0% TNFa-plus-vehicle, 100% no-TNFa wells.
Assay [2] is described as follows: endothelial E-selectin expression blockers – imaging, HUVEC, immunofluorescence, MLSMR starter and 10KST1 sets, primary screen (AID 487;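 active means visually confirmed hit in the image check and inhibition above 20%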;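 on inhibition: signal is fraction of cell area covered by stained E-selectin grains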;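 on nuclei count: 100% = median nuclei count of all wells on the same plate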). The note with it: HUVEC TNFalpha-induced E-selectin immunofluorescence imaging, at 2 µM; inhibition: stronger effect = higher value; nuclei count: measured here: cell number, toxicity.
The nature of assay [3]: Primary imaging screen for DUSP6 inhibitors that restore phospho-Erk in transfected HeLa cells, chemical complementation (AID 609;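 active means compounds giving at least 50% inhibition in the cell-based MKP-3 phosphatase rescue imaging test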;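 on inhibition: phospho-Erk level distribution per well compared with pooled transfected vehicle control wells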). The note with it: HeLa MKP-3 transfected, phospho-Erk imaging KS statistic, at 10 µM, cells stimulated with TPA for 15 min.
Assay [4] has as its target Dual specificity protein phosphatase 6 (Homo sapiens) (UniProt Q16828). The description is as above. The settings on record: HeLa MKP-3 transfected, phospho-Erk imaging KS statistic; at 10 µM; stronger effect = higher value; cells stimulated with TPA for 15 min.
Assay [5] has as its target Voltage-gated potassium channel subunit beta-2 (Rattus norvegicus) (UniProt P62483). Briefly: inhibitors of rat Kvbeta2 reductase activity – biochemical, NADPH fluorescence, primary screen (AID 622;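 active means fluorescence slope higher than the sample average by over 3 SD, cut at about -0.22 in these data, passing the limit was not always enough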;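 further: slope of raw intensity against log time taken from 70 to 1610 s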). The note with it: recombinant KvBeta, 4-cyanobenzaldehyde reduction, at 10 µM, stronger effect = higher value.
For assay [6] the target is unchanged. Nature of the assay: enhancers of rat Kvbeta2 NADPH turnover – biochemical, NADPH fluorescence, primary screen (AID 623;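 active means NADPH fluorescence slope more negative than the mean of all samples by about 3 SD, 99.7% confidence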;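 further: fluorescence intensity change per second fitted from 20 to 320 s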). The note with it: Recombinant KvBeta, NADPH fluorescence decrease slope, 10 min; at 10 µM; stronger effect = lower value.
The target in assay [7] is Alpha-2C adrenergic receptor (Homo sapiens) (UniProt P18825). Nature of the assay: compounds altering alpha2C-coupled GIRK flux – cell-based, HEK293 alpha2C/GIRK1/2, thallium flux, primary screen (AID 624;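 active means fluorescence slope after compound addition differing from the mean of all screened samples at 99.7% confidence, in either direction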;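 further: slope of fluorescence ratio to pre-addition baseline per second over 15 to 24 s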). The settings on record: thallium flux BTC fluorescence, at 10 µM, actives lie on both sides.
Chain of Alpha-2C adrenergic receptor (Homo sapiens) (P18825 whole entry, looked up): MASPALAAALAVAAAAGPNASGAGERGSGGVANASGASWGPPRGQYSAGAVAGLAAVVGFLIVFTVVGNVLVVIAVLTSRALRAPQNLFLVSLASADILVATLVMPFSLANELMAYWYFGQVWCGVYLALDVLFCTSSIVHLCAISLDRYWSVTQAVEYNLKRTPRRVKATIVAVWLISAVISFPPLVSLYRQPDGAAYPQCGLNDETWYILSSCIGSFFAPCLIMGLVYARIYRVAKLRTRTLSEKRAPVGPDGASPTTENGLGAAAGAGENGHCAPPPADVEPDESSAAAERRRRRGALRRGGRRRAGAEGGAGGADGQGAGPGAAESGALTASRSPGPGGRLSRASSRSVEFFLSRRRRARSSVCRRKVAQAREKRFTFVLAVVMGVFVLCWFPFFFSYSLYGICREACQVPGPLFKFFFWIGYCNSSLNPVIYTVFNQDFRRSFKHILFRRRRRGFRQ
Assay [8] can be described thus: inhibitors of larval lipid processing in zebrafish, primary screen, whole organism, PED6 fluorescence, gall bladder and intestine (AID 686;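 active means a full or partial loss of lipid-probe fluorescence in the fish gall bladder, intestine or both, judged by eye; inactive means no fluorescence loss, or compound toxic to the fish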;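 further: larvae 5 to 7 days old with five fish per well; signal comes from phospholipase A2 cleavage of quenched PED6 carried via bile; overnight exposure to compound and PED6 before scoring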). The settings on record: Zebrafish larvae PED6 lipid processing, fluorescence scoring; screened at 20 µM (by protocol). In outline: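 Test system – live zebrafish larvae aged 5-7 days, whole organism · Buffer or medium – E3 fish medium · Reagent – quenched phospholipase substrate PED6, 100 nM final, ingested by larvae · Doses – 20 µM single dose · Incubation – overnight compound and PED6 incubation · Technique – visual fluorescence microscopy scoring of gall bladder, gut · Read-out basis – visual per-well fluorescence inhibition score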

Assay [9] can be described thus: loss of swimming-algae plug formation – whole organism, Chlamydomonas reinhardtii, WT vs cilia-less mutant, absorbance, 96-well, primary screen (AID 463189;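 active means inhibition at or above 50% relative to wild type and mutant plate controls; inactive means inhibition below 50%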;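 further: 0% = wild type cc124 cells in DMSO and 100% = ciliumless bld1 mutant cells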). The settings on record: Chlamydomonas reinhardtii gravitaxis, OD600 absorbance, 2 days; at 10 µM; stronger effect = higher value.
Setting [10] is: measured here: cell density z-score.
The mark [11] stands for this setting: measured here: nuclear c-Myc green intensity z-score.
[12] abbreviates: measured here: nuclear pErk red intensity z-score, stronger effect = higher value.

Activity calls are given as the source filed them.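 How the source made its calls, unless noted: active means inhibition above 20% together with a positive visual image hit; inconclusive means visual image hit but inhibition not above 20%; inactive means no visual image hit.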

The values that follow come from PubChem BioAssay.

Chain of Voltage-gated potassium channel subunit beta-2 (Rattus norvegicus) (P62483 whole entry, looked up): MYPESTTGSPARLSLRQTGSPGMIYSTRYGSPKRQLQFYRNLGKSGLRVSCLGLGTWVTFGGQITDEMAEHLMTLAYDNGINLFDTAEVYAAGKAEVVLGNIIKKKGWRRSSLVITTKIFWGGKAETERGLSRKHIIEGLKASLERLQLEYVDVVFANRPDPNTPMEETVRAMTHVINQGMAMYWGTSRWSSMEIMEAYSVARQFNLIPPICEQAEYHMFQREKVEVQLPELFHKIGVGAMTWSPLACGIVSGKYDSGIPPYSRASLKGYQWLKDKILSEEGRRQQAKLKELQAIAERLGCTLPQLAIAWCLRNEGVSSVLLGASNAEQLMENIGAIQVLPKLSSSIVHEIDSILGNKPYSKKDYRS
Chain of Dual specificity protein phosphatase 6 (Homo sapiens) (Q16828 whole entry, looked up): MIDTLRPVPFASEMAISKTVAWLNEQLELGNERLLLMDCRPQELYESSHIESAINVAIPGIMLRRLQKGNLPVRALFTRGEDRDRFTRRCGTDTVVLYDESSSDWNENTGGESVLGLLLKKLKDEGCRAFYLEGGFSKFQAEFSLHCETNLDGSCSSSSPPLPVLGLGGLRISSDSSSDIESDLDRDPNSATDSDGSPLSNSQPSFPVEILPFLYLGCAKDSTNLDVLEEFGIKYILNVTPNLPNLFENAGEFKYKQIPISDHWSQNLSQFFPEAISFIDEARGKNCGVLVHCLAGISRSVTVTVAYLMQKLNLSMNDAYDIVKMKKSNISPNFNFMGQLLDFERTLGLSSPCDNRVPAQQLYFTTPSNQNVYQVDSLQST

Turning to `COc1cccc(C2/C(=C(/O)c3cnn(-c4ccccc4)c3C)C(=O)C(=O)N2CCN(C)C)c1` (stereo unspecified), in assay [1], the cell count amounted to 510. Further, the inhibition is -2.9% (inactive) in [1], -176% (inactive) in [2], -8.76% (inactive) in assay [4] and 7.34% (inactive) in assay [9]. In [2], this compound gave a nuclei count of 132%. The z-score in [3] (setting [10]) is 0.354; in assay [3] (setting [11]), -0.911; in [3] (setting [12]), 0.0449. Also, the fluorescence slope in assay [5] is -0.551 (inactive). Moreover, in [6], the NADPH fluorescence slope is -7.2e-05 (inactive). Also, in [7], the slope is 0.00551 (inactive). Moreover, the call in assay [8] was inactive.
As to `Cn1c(O)c(C=Nc2ccc(Cc3ccncc3)cc2)c(=O)n(C)c1=O`, in assay [1], the cell count is 642. Besides, the inhibition in assay [1] is 6.6% (inactive); in assay [2] it was -91% (inactive); in assay [4], 4.25% (inactive); in assay [9] it was -1.46% (inactive). In assay [2], the nuclei count stood at 136%. Moreover, the z-score in assay [3] (setting [10]) is -1.1; in [3] (setting [11]), -0.451; in [3] (setting [12]), 0.687. Also, the fluorescence slope in assay [5] is -0.486 (inactive). In assay [6], the NADPH fluorescence slope was -9.5e-05 (inactive). Besides, in assay [7], the slope was 0.00577 (inactive). In [8], the result was inactive.
Turning to `Cc1ccc(OCc2nnc(NC(=O)c3ccco3)s2)c(C)c1`, in [1], the cell count came out at 438. The inhibition is -7.3% (inactive) in assay [1], 15.6% (inactive) in assay [2], -1.12% (inactive) in assay [4] and -4.85% (inactive) in assay [9]. The compound further returned a nuclei count in [2] of 106%. Further, the z-score in [3] (setting [10]) is -0.686; in [3] (setting [11]) it was -0.603; in assay [3] (setting [12]) it was 0.0542. In [5], the fluorescence slope is -0.308 (inactive). Further, the NADPH fluorescence slope in [6] is -1.3e-05 (inactive). Also, the slope in [7] was 0.00608 (inactive). Also, the call in assay [8] was inactive.
On to `N#Cc1ccc(-c2ccco2)nc1SCC(=O)c1ccc(Cl)cc1`, for which the cell count in [1] was 431. The inhibition in [1] is 0% (inactive); in assay [2], -80.7% (inactive); in assay [4], 7.83% (inactive); in [9] it was -1.61% (inactive). In assay [2], this compound displayed a nuclei count of 138%. The z-score in assay [3] (setting [10]) was -1.49; in assay [3] (setting [11]), -0.417; in [3] (setting [12]), 1.23. Moreover, the fluorescence slope in assay [5] is -0.288 (inactive). The NADPH fluorescence slope in assay [6] was -2.9e-05 (inactive). In addition, the slope in assay [7] is 0.00718 (inactive). For the same compound, in assay [8], the compound was classed as inactive.
As for `COc1ccc(C2=Nn3c(nnc3-c3ccccn3)SC2)cc1`, the cell count in assay [1] stood at 635. In addition, the inhibition was -4.7% (inactive) in assay [1], -43.3% (inactive) in assay [2], -4.27% (inactive) in assay [4] and 2.53% (inactive) in assay [9]. In [2], this compound displayed a nuclei count of 169%. Moreover, the z-score in [3] (setting [10]) is 0.562; in [3] (setting [11]), 0.488; in [3] (setting [12]), -0.686. For the same compound, the fluorescence slope in [5] was -0.427 (inactive). Also, the NADPH fluorescence slope in assay [6] is -0.00018 (inactive). Moreover, the slope in [7] was 0.0069 (inactive). Also, the compound was classed as inactive in [8].
With `CCOC(=O)C1=C(C)N=C2SC(C)C(=O)N2C1c1ccc(OC(C)=O)c(OC)c1` (stereo unspecified), in assay [1], the cell count worked out at 364. Also, the inhibition in [1] is -4% (inactive); in assay [2], -11.8% (inactive); in assay [4], -4.59% (inactive); in assay [9] it was 21.6% (inactive). In assay [2], this compound had a nuclei count of 184%. Besides, the values for the z-score in assay [3] (setting [10]), in [3] (setting [11]) and in [3] (setting [12]) were 0.885, -1.84 and 1.33, respectively. Further, the fluorescence slope in assay [5] was -0.413 (inactive). Moreover, in [6], the NADPH fluorescence slope is -0.000136 (inactive). Moreover, in assay [7], the slope was 0.00549 (inactive). The call in [8] was inactive.
Consider `COc1ccc2c(c1OC)C(=O)N1c3ccccc3C(=O)N(c3ccc(F)cc3)C21` (stereo unspecified), for which the cell count in assay [1] came out at 409. The inhibition was -15.5% (inactive) in [1], -44.4% (inactive) in assay [2], -1.12% (inactive) in assay [4] and 6.22% (inactive) in assay [9]. In assay [2], the nuclei count came out at 103%. Besides, the values for the z-score in assay [3] (setting [10]), in assay [3] (setting [11]) and in assay [3] (setting [12]) were -0.0624, -0.142 and 0.819, respectively. Besides, the fluorescence slope in assay [5] was -0.305 (inactive). Also, in [6], the NADPH fluorescence slope was -2.1e-05 (inactive). The slope in [7] was 0.00563 (inactive). In addition, the call in assay [8] was inactive.
